Molecules are shown by their SMILES. Values after ≈ are worked out from the molar mass of the structure shown.

One may read the MIC as the smallest concentration in the dilution series that meets the test's criterion for growth inhibition. The low end stands for a more susceptible organism, the high end for a less susceptible organism. One may read the Km as the substrate concentration at which the rate is half of its maximum. In general, Vmax refers to the rate approached at saturating substrate. The kcat is the maximal rate divided by the concentration of active sites.

Assay [1] relates to Escherichia coli. In words: Antibacterial activity against aminoglycoside-susceptible Escherichia coli ATCC 25922 after 12 to 18 hrs. In kind it is functional. Summed up:
(§1)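 Broth microdilution. Bacterial suspension adjusted with broth to absorbance 0.08–0.1 at 625 nm, diluted further in broth, and mixed in wells with 2-fold serial dilutions of compound. Plates incubated at 35°C for 12–18 h. MIC is the lowest concentration inhibiting growth; each determination repeated at least three times.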

The next assay relates to Staphylococcus aureus. Description: Antibacterial activity against aminoglycoside-susceptible Staphylococcus aureus ATCC 25923 after 12 to 18 hrs. The class given is functional. Summed up: as §1
Assay [2] has as its system Escherichia coli. In words: Antibacterial activity against aminoglycoside-susceptible Escherichia coli TG1 after 12 to 18 hrs. In kind it is functional. Summed up:
as §1

Assay [3] has as its system Escherichia coli. Description: Antibacterial activity against Escherichia coli TG1 pSF815 plasmid encoded for AAC(6')/APH(2') after 12 to 18 hrs. The class given is functional. Summed up: as §1
Assay [4] relates to Escherichia coli. In words: Antibacterial activity against Escherichia coli TG1 pTZ19U-3 plasmid encoded for APH(3')-1 after 12 to 18 hrs. The class given is functional. Summed up: as §1
Assay [5] relates to Enterococcus. In words: Activity of Enterococcus APH(3')-3a.
The test system of assay [6] is Enterococcus. In words: Ratio of kcat to Km of Enterococcus APH(3')-3a.
Assay [7] has as its system Escherichia coli. Description: Antibacterial activity against Escherichia coli TG1 pET28a plasmid encoded for APH(3')-3a after 12 to 18 hrs. In kind it is functional. The essentials: as §1

Turning to `CC(=O)NCC1CN(Cc2cn(C[C@H]3O[C@@H](O[C@@H]4[C@@H](O)[C@H](N)C[C@H](N)[C@H]4O[C@H]4O[C@H](CN)[C@@H](O)[C@H](O)[C@H]4N)[C@H](O)[C@@H]3O[C@H]3O[C@@H](CN)[C@@H](O)[C@H](O)[C@H]3N)nn2)C(=O)O1` (stereo not given in full), the MIC is 32 µg/mL (≈ 38.3 µM) in the assay on Escherichia coli [1]; 4 µg/mL (≈ 4.79 µM) with Staphylococcus aureus; 16 µg/mL (≈ 19.1 µM) with Escherichia coli [2]; 32 µg/mL (≈ 38.3 µM) with Escherichia coli [3]; at least 2000 µg/mL against Escherichia coli [4]; 125 µg/mL (≈ 150 µM) against Escherichia coli [7]. Besides, in the assay on Enterococcus [5], the Km came to 160 µM. Further, the Vmax in the assay on Enterococcus [5] was 0.41 µmol/min/mg. Also, the turnover number (kcat) in the assay with Enterococcus [5] is 0.21 s⁻¹. Besides, the kcat/Km in the assay with Enterococcus [6] was 0.13 ×10⁴ /M/s.

`NC[C@@H]1O[C@H](O[C@H]2[C@@H](O)[C@H](O[C@@H]3[C@@H](O)[C@H](N)C[C@H](N)[C@H]3O[C@H]3O[C@H](CN)[C@@H](O)[C@H](O)[C@H]3N)O[C@@H]2CNC(=O)c2cc(-c3ccccc3)nc3ccccc23)[C@H](N)[C@@H](O)[C@@H]1O`: the MIC against Escherichia coli [1] was 8 µg/mL (≈ 9.47 µM); in the assay with Staphylococcus aureus it was 4 µg/mL (≈ 4.73 µM); in the assay with Escherichia coli [2] it was 8 µg/mL (≈ 9.47 µM); in the assay with Escherichia coli [3], 16 µg/mL (≈ 18.9 µM); against Escherichia coli [4], at least 2000 µg/mL; in the assay on Escherichia coli [7] it was 32 µg/mL (≈ 37.9 µM). Besides, in the assay with Enterococcus [5], the Km came to 400 µM. For the same compound, the Vmax in the assay with Enterococcus [5] is 0.38 µmol/min/mg. For the same compound, the kcat in the assay with Enterococcus [5] is 0.19 s⁻¹. Further, the kcat/Km in the assay on Enterococcus [6] came to 0.048 ×10⁴ /M/s.

In the case of `NC[C@@H]1O[C@H](O[C@H]2[C@@H](O)[C@H](O[C@@H]3[C@@H](O)[C@H](N)C[C@H](N)[C@H]3O[C@H]3O[C@H](CN)[C@@H](O)[C@H](O)[C@H]3N)O[C@@H]2Cn2cc(C3CCCCN3)nn2)[C@H](N)[C@@H](O)[C@@H]1O` (stereo not given in full), the MIC is 8 µg/mL (≈ 10.7 µM) against Escherichia coli [1]; 2 µg/mL (≈ 2.67 µM) against Staphylococcus aureus; 16 µg/mL (≈ 21.4 µM) in the assay with Escherichia coli [2]; 16 µg/mL (≈ 21.4 µM) against Escherichia coli [3]; at least 2000 µg/mL against Escherichia coli [4]; 125 µg/mL (≈ 167 µM) with Escherichia coli [7]. For the same compound, the Km in the assay with Enterococcus [5] was 150 µM. Also, the Vmax in the assay on Enterococcus [5] came out at 0.54 µmol/min/mg. Further, the catalytic constant (kcat) in the assay with Enterococcus [5] amounted to 0.27 s⁻¹. Further, the kcat/Km in the assay with Enterococcus [6] was 0.18 ×10⁴ /M/s.

On to `NCC[C@H](O)C(=O)NC[C@H]1O[C@@H](O[C@@H]2[C@@H](O)[C@H](N)C[C@H](N)[C@H]2O[C@H]2O[C@H](CN)[C@@H](O)[C@H](O)[C@H]2N)[C@H](O)[C@@H]1O[C@H]1O[C@@H](CN)[C@@H](O)[C@H](O)[C@H]1N`, for which the MIC was 8 µg/mL (≈ 11.2 µM) in the assay on Escherichia coli [1]; 1 µg/mL (≈ 1.4 µM) with Staphylococcus aureus; 16 µg/mL (≈ 22.4 µM) in the assay with Escherichia coli [2]; 16 µg/mL (≈ 22.4 µM) in the assay with Escherichia coli [3]; at least 2000 µg/mL in the assay on Escherichia coli [4]; 125 µg/mL (≈ 175 µM) in the assay on Escherichia coli [7]. In addition, the Km in the assay with Enterococcus [5] was 50 µM. Further, the Vmax with Enterococcus [5] came out at 0.93 µmol/min/mg. For the same compound, the kcat in the assay on Enterococcus [5] came to 0.47 s⁻¹. The kcat/Km with Enterococcus [6] amounted to 0.94 ×10⁴ /M/s.

As to `NC[C@@H]1O[C@H](O[C@H]2[C@@H](O)[C@H](O[C@@H]3[C@@H](O)[C@H](N)C[C@H](N)[C@H]3O[C@H]3O[C@H](CN)[C@@H](O)[C@H](O)[C@H]3N)O[C@@H]2CNC(=O)[C@H](N)CO)[C@H](N)[C@@H](O)[C@@H]1O`, the MIC is 8 µg/mL (≈ 11.4 µM) against Escherichia coli [1]; 1 µg/mL (≈ 1.43 µM) in the assay with Staphylococcus aureus; 8 µg/mL (≈ 11.4 µM) with Escherichia coli [2]; 16 µg/mL (≈ 22.8 µM) with Escherichia coli [3]; at least 2000 µg/mL in the assay with Escherichia coli [4]; 64 µg/mL (≈ 91.3 µM) against Escherichia coli [7]. For the same compound, the Km in the assay on Enterococcus [5] worked out at 57 µM. Also, the maximum rate (Vmax) in the assay on Enterococcus [5] was determined as 0.93 µmol/min/mg. In addition, in the assay with Enterococcus [5], the kcat is 0.47 s⁻¹. In addition, the kcat/Km with Enterococcus [6] turned out to be 0.82 ×10⁴ /M/s.

Source of the values: ChEMBL document CHEMBL1140232, “Surprising alteration of antibacterial activity of 5"-modified neomycin against resistant bacteria” (2008).
